TRPC4 potent = allosteric potentiators of mouse TRPC4 channel | 0.42% of 310,000 active | Q9QUQ5 | AID 2227 | HEK293 TRPC4beta/mu-opioid, DAMGO EC20, Fluo-4 Ca2+ flux; stronger effect = higher value | B-score at 10 µM;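 active = B-score of calcium response area above 5 SD of library B-scores, with initial fluorescence ratio within 5 SD of library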;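 also: B-score of integrated fluorescence ratio over time as area under calcium response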
Target sequence (Q9QUQ5 whole entry, looked up): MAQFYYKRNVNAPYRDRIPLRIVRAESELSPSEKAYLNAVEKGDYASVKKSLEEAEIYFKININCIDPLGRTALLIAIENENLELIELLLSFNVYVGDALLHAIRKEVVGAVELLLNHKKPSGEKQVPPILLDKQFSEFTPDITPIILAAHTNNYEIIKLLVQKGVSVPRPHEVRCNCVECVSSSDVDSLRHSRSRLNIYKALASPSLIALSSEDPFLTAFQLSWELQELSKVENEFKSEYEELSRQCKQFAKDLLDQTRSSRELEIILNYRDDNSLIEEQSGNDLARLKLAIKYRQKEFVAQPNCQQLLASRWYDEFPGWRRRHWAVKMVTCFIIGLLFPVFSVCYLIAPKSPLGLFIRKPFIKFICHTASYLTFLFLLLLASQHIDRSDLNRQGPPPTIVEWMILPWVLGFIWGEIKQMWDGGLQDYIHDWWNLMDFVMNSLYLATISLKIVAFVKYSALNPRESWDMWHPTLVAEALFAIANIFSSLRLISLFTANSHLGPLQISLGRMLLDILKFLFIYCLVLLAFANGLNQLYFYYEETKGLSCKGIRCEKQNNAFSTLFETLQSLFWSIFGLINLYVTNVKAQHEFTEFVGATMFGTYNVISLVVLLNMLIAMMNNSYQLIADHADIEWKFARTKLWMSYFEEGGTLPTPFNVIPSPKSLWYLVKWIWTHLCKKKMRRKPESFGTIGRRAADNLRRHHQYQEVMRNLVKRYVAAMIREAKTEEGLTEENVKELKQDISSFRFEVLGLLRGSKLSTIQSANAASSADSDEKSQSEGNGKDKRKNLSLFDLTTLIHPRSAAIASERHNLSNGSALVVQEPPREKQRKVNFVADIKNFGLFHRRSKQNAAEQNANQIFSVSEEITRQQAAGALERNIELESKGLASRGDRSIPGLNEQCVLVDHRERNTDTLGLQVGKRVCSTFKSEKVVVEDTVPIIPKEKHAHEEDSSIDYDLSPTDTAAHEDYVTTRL
TRPC6 activator = activates the mouse TRPC6 cation channel; B-score at 10 µM; HEK293-TRPC6 membrane potential dye fluorescence; stronger effect = higher value; 0.13% of 310,000 active; AID 2550;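 active = B-score of the integrated fluorescence ratio above library mean plus 3 SD, and starting fluorescence ratio within library mean plus 5 SD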;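 also: higher score means more depolarization so channel activation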
TRPC6 inh = blocks the mouse TRPC6 cation channel. Q61143. HEK293-TRPC6, membrane potential dye, ACh-evoked depolarization; stronger effect = lower value. B-score at 10 µM. 1.1% of 310,000 active. AID 2553;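 active = B-score under library mean minus 3 SD, initial fluorescence not abnormally high, positive integrated signal ratio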;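 also: B-score derived from integrated fluorescence ratio over the kinetic read; more negative B-score means stronger inhibition of depolarization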
TRPC4 block = inhibitors of mouse TRPC4 channel; Q9QUQ5; HEK293 TRPC4beta/mu-opioid, DAMGO-evoked Fluo4 calcium flux; stronger effect = lower value; B-score at 10 µM; 0.39% of 300,000 active; AID 2247;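 active = B-score over 3 SD under the library average, no early fluorescence shift, positive overall ratio signal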
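Test system – stable TRPC4beta/mu-opioid receptor HEK293 cells · Probe or stimulus – DAMGO, a submaximal dose followed by a maximal one · Dosing – one concentration per compound · Signal – Fluo4 calcium fluorescence by kinetic imaging, 5 s 1 Hz baseline · Evaluation – per-well B score of integrated baseline-normalized Fluo4 ratio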
TRPC4 agonist = TRPC4 (mouse) channel activation; Q9QUQ5; HEK293 TRPC4beta/mu-opioid, Fluo4 calcium fluorescence; stronger effect = higher value; B-score at 10 µM; 0.49% of 310,000 active;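 active = B-score above 5 SD of library B-scores, and initial fluorescence ratio not above library mean plus 5 SD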;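 also: positive B-score marks a calcium rise read as TRPC4 activation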
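Test system: HEK293 cells stably co-expressing mouse TRPC4beta and mu-opioid receptor | Schedule: Fluo4 dye loading 45 min at room temperature, 110 s recording | Measured by: Kinetic Fluo4 calcium fluorescence, 5 s baseline at 1 Hz | Evaluation: B score of integrated ratio | Controls: Buffer (low) and maximal DAMGO (high)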
TRPC4 spec 2 = second check of whether TRPC6 inhibitors also affect mouse TRPC4; shares compounds with TRPC6 inh; HEK293 TRPC4/MOR, membrane potential dye fluorescence; channel activated by saturating DAMGO dose; inhibition, % at 10 µM; 42% of 920 active; AID 2776;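 active = compounds whose fluorescence signal differed from control wells by over 3 SD, either direction, in both duplicate plates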
TRPC4 spec = tests whether TRPC6 inhibitors also affect mouse TRPC4 | HEK293 TRPC4/mu-opioid, membrane potential fluorescence | 61% of 920 active | activity change, negative = inhibition, % at 10 µM | shares compounds with TRPC6 inh;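 active = rise or fall in signal beyond 3 SD of buffer-only wells in both replicate plates, either sign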;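 also: integrated kinetic ratio of fluorescence range over baseline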
HEK293 MPD ctr 2-1 = second counter-screen for TRPC6 inhibitors: parental HEK293 cells; parental HEK293 membrane potential dye fluorescence; maximal acetylcholine challenge after compound addition; 31% of 920 active; shares compounds with TRPC6 inh; signal change vs control, % at 10 µM;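 active = membrane potential signal moving either way by over 3 SD of the maximum-effect control, in both duplicate plates, meaning non-specific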
HEK293 MPD ctr-1 = parental HEK293 nonspecific activity of TRPC6 inhibitors. shares compounds with TRPC6 inh. parental HEK293 membrane potential dye fluorescence. membrane potential signal change, % at 10 µM. 60% of 920 active. AID 2780;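 active = membrane potential signal shifting up or down by more than 3 SD of buffer-only wells, on both duplicate plates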
HEK293 MPD ctr-2 = counter-screen for TRPC6 modulators: effect in parental HEK293 cells; 51% of 2,400 active; shares compounds with TRPC6 inh; membrane potential signal change, % at 10 µM; membrane potential dye fluorescence; AID 488924;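 active = membrane potential signal moves up or down beyond 5 SD from buffer-only wells, on both duplicate plates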
HEK293 MPD ctr 2-2 = second check of TRPC6 modulator effects in parental HEK293 cells; shares compounds with TRPC6 inh; membrane potential dye fluorescence; after compound, maximal acetylcholine stimulation; inhibition, % at 10 µM; 14% of 2,400 active; AID 488926;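 active = membrane potential signal drops by more than 5 SD from the mean control signal, in both duplicate plates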;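 also: plate controls were acetylcholine ECmax control wells for no effect and buffer only wells for full effect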
TRPC4/MOR mod = selectivity of TRPC6 modulators against mouse TRPC4 | shares compounds with TRPC6 inh | HEK293 TRPC4/mu-opioid, membrane potential fluorescence | percent change from control (negative = decrease, positive = increase), % at 10 µM | 69% of 2,400 active | AID 488927;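 active = membrane potential signal moved up or down beyond 5 SD of buffer control wells, in both duplicate plates, actives on both sides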;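 also: plate controls were assay buffer wells for no effect and DAMGO maximal-effect wells for full effect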
TRPC4/MOR inh 2 = second check of whether TRPC6 modulators also affect mouse TRPC4 | shares compounds with TRPC6 inh | HEK293 TRPC4/mu-opioid, membrane potential dye fluorescence; stimulated with maximal-effect DAMGO | inhibition, % at 10 µM | 55% of 2,400 active;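 active = drop in membrane potential signal beyond 5 SD of the control wells in both duplicate plates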;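 also: TRPC4 counter screen for TRPC6 hits run under conditions tuned for TRPC6 not TRPC4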
TRPC6 block conf = confirmation of mouse TRPC6 inhibitors. shares compounds with TRPC6 inh. HEK293-TRPC6, membrane potential dye, ACh-evoked depolarization. inhibition, % at 10 µM. 43% of 3,300 active;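 active = fluorescence ratio falls more than 5 SD below the full-stimulation control mean, in both duplicate runs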;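 also: integrated fluorescence ratio of peak minus minimum over baseline after agonist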
TRPC6 act conf = mouse TRPC6 activator confirmation | HEK293-TRPC6 membrane potential dye fluorescence, FDSS | shares compounds with TRPC6 inh | 11% of 2,800 active | activation, % at 10 µM;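 active = ratio signal rise beyond 5 SD above unstimulated control wells' mean, seen in both duplicate runs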;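 also: plate controls were buffer EC0 wells for no effect and acetylcholine ECmax response for full effect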
Active calls of the source: *; i = inactive; x = no result given. Hits are enriched below; roughly 2.3% of the tested compounds scored in any of these assays.

SMILES	TRPC4 potent	TRPC6 activator	TRPC6 inh	TRPC4 block	TRPC4 agonist	HEK293 MPD ctr-2	HEK293 MPD ctr 2-2	TRPC4/MOR mod	TRPC4/MOR inh 2	TRPC6 block conf	TRPC6 act conf	others
CC(C)(C)OC(=O)NC1CC2CCCC(C1)N2Cc1ccccc1 (centres undefined)	i	i	-5.64*	i	i	i	88.5%*	13.5%*	29.0%*	73.5%*	x
CC/C(CC(C)(C)c1ccccc1)=N\O	i	i	i	i	i	x	x	x	x	x	x
COC(=O)c1cc2c(=O)n3ccccc3nc2n(Cc2cccnc2)c1=N	i	i	-7.8*	i	i	x	x	x	x	i	i	TRPC4 spec 2=75.0%*;TRPC4 spec=-33.2%*;HEK293 MPD ctr 2-1=i;HEK293 MPD ctr-1=-520.0%*
COCCCn1c(=N)c(C(=O)NCC2CCCO2)cc2c(=O)n3cccc(C)c3nc21 (centres undefined)	i	i	-6.38*	i	i	146.0%*	79.5%*	20.5%*	27.5%*	40.5%*	i
Cc1ccc(CNc2ccc3c(c2)ncn3C(C)(C)C)cc1	21*	i	-6.76*	i	i	x	x	x	x	i	i	TRPC4 spec 2=52.0%*;TRPC4 spec=12.1%*;HEK293 MPD ctr 2-1=240.0%*;HEK293 MPD ctr-1=i
CCOC(=O)c1cnc2ccc(OCC)cc2c1N1CCN(C)CC1	i	i	-5.5*	i	i	-109.5%*	i	-18.5%*	43.0%*	i	i
O=C(c1cc(COc2c(F)cccc2F)on1)N1CCc2ccccc2C1	i	i	i	i	i	x	x	x	x	x	x
Cc1ccc(C)c(NS(=O)(=O)c2c(C)nn(C)c2C)c1	i	i	i	i	i	x	x	x	x	x	x
CCOC(=O)c1ccc2ncc(C(=O)OCC)c(NCCCN3CCOCC3)c2c1	i	i	-6.77*	i	i	x	x	x	x	i	i	TRPC4 spec 2=i;TRPC4 spec=-15.6%*;HEK293 MPD ctr 2-1=i;HEK293 MPD ctr-1=-251.0%*
COC(=O)[C@@H](NC(=O)N1CCN(c2cccc(C(F)(F)F)c2)CC1)C(C)C	i	i	-6.36*	i	i	i	i	i	i	i	i
Cc1cccc(NS(=O)(=O)c2cccc(C(=O)N3CCN(S(=O)(=O)c4ccccc4)CC3)c2)c1	i	12.8*	-13.1*	i	i	i	i	i	i	110.5%*	132.0%*
O=C(CCc1ccccc1)N=C1SC2CS(=O)(=O)CC2N1Cc1ccc(F)cc1 (centres undefined)	i	i	i	i	i	x	x	x	x	x	x
CSc1ccccc1NC(=O)c1cccc(S(=O)(=O)N2CCN(C)CC2)c1	i	i	i	i	i	x	x	x	x	x	x
Cc1ccc(OCC(O)Cn2c(=N)n(Cc3ccccc3)c3ccccc32)cc1 (centres undefined)	i	i	-8.1*	i	i	x	x	x	x	i	i	TRPC4 spec 2=40.5%*;TRPC4 spec=10.9%*;HEK293 MPD ctr 2-1=258.5%*;HEK293 MPD ctr-1=8.5%*
CCC(C)NC(=S)N1CCN(C(c2ccccc2)c2ccccc2)CC1 (centres undefined)	i	i	i	i	i	x	x	x	x	x	x
OCCNCc1ccc(OCc2ccc(Cl)cc2Cl)cc1	i	i	-6.68*	i	i	x	x	x	x	i	x	TRPC4 spec 2=68.0%*;TRPC4 spec=8.3%*;HEK293 MPD ctr 2-1=283.0%*;HEK293 MPD ctr-1=10.9%*
Clc1ccccc1N1CCN(Cc2c[nH]c3ccccc23)CC1	i	i	i	i	i	x	x	x	x	x	x
O=[N+]([O-])c1cc(/C=N/O)ccc1N1CCCC1	i	i	i	i	i	x	x	x	x	x	x
CN(C)CCCNc1c2c(nc3cc(-c4cccc(F)c4)nn13)CCC2	i	i	-7.27*	i	123*	i	126.5%*	-20.5%*	51.5%*	78.5%*	i
Cc1c(CCOC(=O)C23CC4CC(CC(C4)C2)C3)sc[n+]1Cc1ccccc1	i	i	-7.46*	i	i	x	x	x	x	87.6%*	i	TRPC4 spec 2=i;TRPC4 spec=i;HEK293 MPD ctr 2-1=-9.5%*;HEK293 MPD ctr-1=i
O=C(N/N=C/c1ccc2c(c1)OCO2)C1COc2ccccc2O1 (centres undefined)	i	i	i	i	i	x	x	x	x	x	x
COc1ccc2nc(/N=C(\N)NC(=O)C(C)(C)C)nc(C)c2c1	i	i	i	i	i	x	x	x	x	x	x
O=C1N=c2ccccc2=C1c1sc(=S)n(NC(=O)c2ccccc2)c1O	i	i	i	i	i	x	x	x	x	x	x
CN1CCN(c2ccc(C(=O)c3ccc(Br)cc3)cc2[N+](=O)[O-])CC1	i	i	-5.94*	i	i	i	i	-13.0%*	43.0%*	i	i
CCc1ccc(OCC(=O)N(CC)CC)cc1	i	i	i	i	i	x	x	x	x	x	x
Cc1ccc(-c2csc(NC(=O)CSc3nc(C)cc(=O)[nH]3)n2)cc1	i	i	-7.66*	i	i	x	x	x	x	i	i	TRPC4 spec 2=i;TRPC4 spec=i;HEK293 MPD ctr 2-1=260.5%*;HEK293 MPD ctr-1=i
CCCCCCSc1ccc([C@H]2N[C@@](CC(C)C)(C(=O)OC)[C@H]3C(=O)N(C)C(=O)[C@@H]23)cc1OC	i	i	i	i	i	x	x	x	x	x	x
CCCc1nc2nc(C)c(NS(=O)(=O)c3ccc(CC(C)C)cc3)c(=O)n2[nH]1	i	i	i	i	i	x	x	x	x	x	x

Screening data: PubChem BioAssay, Johns Hopkins Ion Channel Center
